# Activity calls are given as the source filed them. The calls are words filed in the database; no cut-off is given here.
# How the values were obtained:
# [1] = Cytotoxicity against human HepG2 cells assessed as cell viability at 1000 uM after 72 hrs by MTT assay relative to control; assay type: cell-based; settings: read-out: Activity
# Summary of the method: (§1)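 Cells grown in DMEM with 10% FBS at 37 °C, 5% CO₂; seeded 2 x 10³ cells/well, adhered 24 h, then exposed 72 h. MTT: 1 mg/mL for 3 h, formazan in DMSO, absorbance 595 nm. NRU: neutral red 25 µg/mL in serum-free medium for 3 h, desorbed in ethanol:acetic acid:water. Viability as % of untreated control; mean ± SEM of three to five independent experiments in triplicate.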
# [2] = Cytotoxicity against human HepG2 cells assessed as cell viability at 100 uM after 72 hrs by neutral red uptake-based assay relative to control; settings: read-out: Activity; summary of the method: as §1
# [3] = Cytotoxicity against African green monkey Vero cells assessed as cell viability at 25 uM after 72 hrs by MTT assay relative to control; assay type: cell-based; settings: chlorocebus sabaeus, read-out: Activity; summary of the method: as §1
# [4] = Cytotoxicity against African green monkey Vero cells assessed as cell viability at 1000 uM after 72 hrs by MTT assay relative to control; assay type: cell-based; settings: chlorocebus sabaeus, read-out: Activity; summary of the method: as §1
# [5] = Cytotoxicity against African green monkey Vero cells assessed as cell viability at 50 uM after 72 hrs by neutral red uptake-based assay relative to control; settings: chlorocebus sabaeus, read-out: Activity; summary of the method: as §1
# [6] = Cytotoxicity against African green monkey Vero cells assessed as cell viability at 100 uM after 72 hrs by neutral red uptake-based assay relative to control; settings: chlorocebus sabaeus, read-out: Activity; summary of the method: as §1
# [7] = Cytotoxicity against African green monkey Vero cells assessed as cell viability at 250 uM after 72 hrs by neutral red uptake-based assay relative to control; settings: chlorocebus sabaeus, read-out: Activity; summary of the method: as §1
# [8] = Cytotoxicity against African green monkey Vero cells assessed as cell viability at 500 uM after 72 hrs by neutral red uptake-based assay relative to control; settings: chlorocebus sabaeus, read-out: Activity; summary of the method: as §1
# [9] = Cytotoxicity against human HaCaT cells assessed as cell viability at 100 uM after 72 hrs by MTT assay relative to control; assay type: cell-based; settings: read-out: Activity; summary of the method: as §1
# [10] = Cytotoxicity against human HaCaT cells assessed as cell viability at 250 uM after 72 hrs by MTT assay relative to control; assay type: cell-based; settings: read-out: Activity; summary of the method: as §1
# [11] = Cytotoxicity against human HaCaT cells assessed as cell viability at 250 uM after 72 hrs by neutral red uptake-based assay relative to control; settings: read-out: Activity; summary of the method: as §1
# [12] = Cytotoxicity against mouse RAW264.7 cells assessed as cell viability at 250 uM after 72 hrs by MTT assay relative to control; assay type: cell-based; settings: read-out: Activity
# Summary of the method: (§2)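 Cells kept in DMEM with 10% heat-inactivated FBS, 1% penicillin-streptomycin and 0.1% fungizone at 37 °C, 5% CO₂. U-87 MG seeded at 2 x 10^3 cells/well, RAW 264.7 at 5 x 10^2, adhered 24 h, then exposed 72 h. MTT: 1 mg/mL for 3 h, formazan in DMSO, A595. NRU: 25 μg/mL dye, 3 h, ethanol:acetic acid:water desorb. Untreated wells = 100%; three to five independent experiments in triplicate.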
# [13] = Cytotoxicity against mouse RAW264.7 cells assessed as cell viability at 500 uM after 72 hrs by MTT assay relative to control; assay type: cell-based; settings: read-out: Activity; summary of the method: as §2
# [14] = Cytotoxicity against mouse RAW264.7 cells assessed as cell viability at 1000 uM after 72 hrs by MTT assay relative to control; assay type: cell-based; settings: read-out: Activity; summary of the method: as §2
# [15] = Cytotoxicity against human U87MG cells assessed as cell viability at 25 uM after 72 hrs by MTT assay relative to control; assay type: cell-based, U-87MG ATCC; settings: read-out: Activity; summary of the method: as §2
# [16] = Cytotoxicity against human U87MG cells assessed as cell viability at 25 uM after 72 hrs by neutral red uptake-based assay relative to control; set-up: species or system U-87MG ATCC; settings: read-out: Activity; summary of the method: as §2
# [17] = Cytotoxicity against human U87MG cells assessed as cell viability at 1000 uM after 72 hrs by neutral red uptake-based assay relative to control; set-up: species or system U-87MG ATCC; settings: read-out: Activity; summary of the method: as §2
# Cytochrome P450 1A2 = biological target: T1, Cytochrome P450 1A2 (Homo sapiens, UniProt P05177); assay: Inhibition of CYP1A2 in human liver microsomes by HPLC-MS/MS analysis; assay type: ADME
# T1 sequence (P05177 whole entry): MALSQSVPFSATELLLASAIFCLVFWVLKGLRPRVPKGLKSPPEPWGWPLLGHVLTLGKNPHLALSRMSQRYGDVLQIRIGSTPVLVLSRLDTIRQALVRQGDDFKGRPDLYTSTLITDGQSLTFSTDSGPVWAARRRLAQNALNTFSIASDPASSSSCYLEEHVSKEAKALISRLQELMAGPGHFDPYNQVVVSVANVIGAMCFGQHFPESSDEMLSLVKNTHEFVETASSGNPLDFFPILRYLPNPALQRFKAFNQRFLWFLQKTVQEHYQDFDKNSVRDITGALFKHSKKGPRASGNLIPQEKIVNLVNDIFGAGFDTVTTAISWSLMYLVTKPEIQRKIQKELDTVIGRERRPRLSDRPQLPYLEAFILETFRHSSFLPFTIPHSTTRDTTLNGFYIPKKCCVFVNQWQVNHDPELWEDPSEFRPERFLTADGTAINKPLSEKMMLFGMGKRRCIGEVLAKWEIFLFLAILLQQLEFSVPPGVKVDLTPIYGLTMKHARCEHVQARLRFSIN
# Cytochrome P450 2C9 = Cytochrome P450 2C9 (Homo sapiens, UniProt P11712); assay: Inhibition of CYP2C9 in human liver microsomes by HPLC-MS/MS analysis; assay type: ADME
# Sequence of Cytochrome P450 2C9 (P11712 whole entry): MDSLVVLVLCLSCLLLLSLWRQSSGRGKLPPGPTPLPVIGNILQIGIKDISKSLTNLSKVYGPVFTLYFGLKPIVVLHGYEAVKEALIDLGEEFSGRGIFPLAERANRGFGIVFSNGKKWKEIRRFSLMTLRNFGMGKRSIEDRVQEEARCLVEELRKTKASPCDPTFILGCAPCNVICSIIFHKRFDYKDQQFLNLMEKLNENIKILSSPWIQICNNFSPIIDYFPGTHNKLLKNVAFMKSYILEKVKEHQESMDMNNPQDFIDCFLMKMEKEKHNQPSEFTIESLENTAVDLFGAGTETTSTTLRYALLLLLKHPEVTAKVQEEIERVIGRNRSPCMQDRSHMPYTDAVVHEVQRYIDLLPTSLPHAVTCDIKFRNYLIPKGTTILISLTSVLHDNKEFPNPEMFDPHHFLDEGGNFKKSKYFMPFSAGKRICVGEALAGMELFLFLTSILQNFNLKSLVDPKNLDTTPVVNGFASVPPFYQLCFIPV
# Cytochrome P450 2D6 = Cytochrome P450 2D6 (Homo sapiens, UniProt P10635); assay: Inhibition of CYP2D6 in human liver microsomes by HPLC-MS/MS analysis; assay type: ADME
# Sequence of Cytochrome P450 2D6 (P10635 whole entry): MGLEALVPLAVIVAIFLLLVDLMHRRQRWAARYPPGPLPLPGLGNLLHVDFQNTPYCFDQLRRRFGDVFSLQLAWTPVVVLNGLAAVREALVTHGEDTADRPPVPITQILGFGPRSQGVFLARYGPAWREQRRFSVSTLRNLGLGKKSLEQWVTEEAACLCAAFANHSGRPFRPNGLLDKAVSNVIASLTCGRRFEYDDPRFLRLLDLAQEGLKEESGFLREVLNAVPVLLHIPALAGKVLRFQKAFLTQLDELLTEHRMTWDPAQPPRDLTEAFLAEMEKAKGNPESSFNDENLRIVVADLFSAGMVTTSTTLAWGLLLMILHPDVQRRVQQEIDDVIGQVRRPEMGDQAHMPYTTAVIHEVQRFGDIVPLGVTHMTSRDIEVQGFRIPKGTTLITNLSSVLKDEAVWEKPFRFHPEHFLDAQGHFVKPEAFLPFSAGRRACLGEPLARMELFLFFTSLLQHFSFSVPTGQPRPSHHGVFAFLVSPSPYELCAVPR
# [18] = AUCM (0 to infinity) in CF1 mouse at 50 mg/kg, ip by non-compartmental analysis; assay type: ADME, organism-based; settings: in vivo
# [19] = MRT in CF1 mouse at 50 mg/kg, ip by non-compartmental analysis; assay type: ADME, organism-based; settings: in vivo
# [20] = Toxicity in nude BALB/c mouse xenografted with human U87MG cells assessed as reduction in body weight at 50 mg/kg, […]; assay type: organism-based; settings: in vivo, ip, 120 h
# U-87 MG [21] = assay: Anti-angiogenic activity in tumor of human U87MG cells xenografted in nude BALB/c mouse assessed as reduction in VEGF staining at 50 mg/kg, ip administered for 14 days by immunohistochemistry; assay type: functional, organism-based; settings: U-87MG ATCC
# Summary of the method: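 Male nude mice bearing subcutaneous right-flank xenografts of 5 x 10⁵ U-87 MG cells; dosing began at about 50 mm³ tumors, ip daily for 14 days. Tumors formalin-fixed, paraffin sections 3 µm; citrate pH 6 antigen retrieval at 95-98 °C; primary antibody overnight at 4 °C, HRP secondary, DAB. Positive area quantified by optical density at x200, 4 images per tumor; mean ± SEM, one-way ANOVA with Dunnett.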
# U-87 MG [22] = assay: In-vivo inhibition of cell proliferation in human U87MG cells xenografted in BALB/c nude mouse at 50 mg/kg, ip after 14 days by Ki-67b-staining based assay; assay type: functional, organism-based; settings: U-87MG ATCC
# Summary of the method: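 Male BALB/c nude mice implanted subcutaneously with 5 x 10⁵ U-87 MG cells in the right flank. Treated IP at 50 mg/kg/day for 14 days, with saline controls, starting once tumors reached about 50 mm³. Tumors fixed in formaldehyde and cut at 3 µm. Citrate pH 6 antigen retrieval.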
# [23] = Toxicity in nude BALB/c mouse xenografted with human U87MG cells assessed as reduction in body weight at 50 mg/kg, […] co-treated with temozolamide; assay type: organism-based; settings: in vivo, ip, 120 h
smiles,measurement,setting,value
O=c1[nH]c(CNC(CO)CO)c(I)c(=O)[nH]1,"viability at 72 h, 1000 µM",[1],82%
same,"viability at 72 h, 100 µM",[2],102%
same,"viability at 72 h, 25 µM",[3],101%
same,"viability at 72 h, 1000 µM",[4],75%
same,"viability at 72 h, 50 µM",[5],112%
same,"viability at 72 h, 100 µM",[6],108%
same,"viability at 72 h, 250 µM",[7],103%
same,"viability at 72 h, 500 µM",[8],90%
same,"viability at 72 h, 100 µM",[9],98%
same,"viability at 72 h, 250 µM",[10],96%
same,"viability at 72 h, 250 µM",[11],100%
same,"viability at 72 h, 250 µM",[12],95%
same,"viability at 72 h, 500 µM",[13],91%
same,"viability at 72 h, 1000 µM",[14],72%
same,"viability at 72 h, 25 µM",[15],101%
same,"viability at 72 h, 25 µM",[16],99%
same,"viability at 72 h, 1000 µM",[17],72%
same,IC50,Cytochrome P450 1A2,> 100 µM
same,IC50,Cytochrome P450 2C9,> 100 µM
same,IC50,Cytochrome P450 2D6,> 100 µM
same,AUMC,[18],7.6 µg·h²/mL
same,MRT,[19],24 min
same,Activity,[20],Non-Toxic
same,Activity,U-87 MG [21],Active
same,inhibition,U-87 MG [22],inactive
same,Activity,[23],Non-Toxic

# Source: ChEMBL document CHEMBL4422632, “Design of Novel Inhibitors of Human Thymidine Phosphorylase: Synthesis, Enzyme Inhibition, in Vitro Toxicity, and Impact on Human Glioblastoma Cancer” (J Med Chem, 2019)
